Measured values reported in ChEMBL document CHEMBL5661979, “Pharmacological inhibition of BMK1 suppresses tumor growth through promyelocytic leukemia protein” (Cancer Cell, 2010).

Key:
[1] = biological target: T1, Ribosomal protein S6 kinase alpha-3 (Homo sapiens, UniProt P51812); experiment: Inhibition of RSK2 in human HeLa cells lysate pre incubated for 15 mins followed by ATP acyl phosphate probe addition and measured after 10 mins by LC-MS/MS analysis; type: subcellular
[2] = Inhibition of Wnk1/2/4 in human HeLa cells lysate pre incubated for 15 mins followed by ATP acyl phosphate probe addition and measured after 10 mins by LC-MS/MS analysis; type: subcellular
Ephrin type-B receptor 4 = Ephrin type-B receptor 4 (Homo sapiens, UniProt P54760); experiment: Inhibition of EphB4 in human HeLa cells lysate pre incubated for 15 mins followed by ADP acyl phosphate probe addition and measured after 10 mins by LC-MS/MS analysis; type: subcellular
[3] = biological target: T1, Ribosomal protein S6 kinase alpha-3; experiment: Inhibition of RSK2 domain 2 in human HeLa cells lysate at 50 uM pre incubated for 15 mins followed by ADP acyl phosphate probe addition and measured after 10 mins by LC-MS/MS analysis relative to control; type: subcellular; conditions: time 25.0 min
[4] = biological target: T2, Serine/threonine-protein kinase/endoribonuclease IRE1 (Homo sapiens, UniProt O75460); experiment: Inhibition of IRE1 in human HeLa cells lysate at 50 uM pre incubated for 15 mins followed by ADP acyl phosphate probe addition and measured after 10 mins by LC-MS/MS analysis relative to control; type: subcellular; conditions: time 25.0 min
T2 sequence (O75460 19-977 limits assumed): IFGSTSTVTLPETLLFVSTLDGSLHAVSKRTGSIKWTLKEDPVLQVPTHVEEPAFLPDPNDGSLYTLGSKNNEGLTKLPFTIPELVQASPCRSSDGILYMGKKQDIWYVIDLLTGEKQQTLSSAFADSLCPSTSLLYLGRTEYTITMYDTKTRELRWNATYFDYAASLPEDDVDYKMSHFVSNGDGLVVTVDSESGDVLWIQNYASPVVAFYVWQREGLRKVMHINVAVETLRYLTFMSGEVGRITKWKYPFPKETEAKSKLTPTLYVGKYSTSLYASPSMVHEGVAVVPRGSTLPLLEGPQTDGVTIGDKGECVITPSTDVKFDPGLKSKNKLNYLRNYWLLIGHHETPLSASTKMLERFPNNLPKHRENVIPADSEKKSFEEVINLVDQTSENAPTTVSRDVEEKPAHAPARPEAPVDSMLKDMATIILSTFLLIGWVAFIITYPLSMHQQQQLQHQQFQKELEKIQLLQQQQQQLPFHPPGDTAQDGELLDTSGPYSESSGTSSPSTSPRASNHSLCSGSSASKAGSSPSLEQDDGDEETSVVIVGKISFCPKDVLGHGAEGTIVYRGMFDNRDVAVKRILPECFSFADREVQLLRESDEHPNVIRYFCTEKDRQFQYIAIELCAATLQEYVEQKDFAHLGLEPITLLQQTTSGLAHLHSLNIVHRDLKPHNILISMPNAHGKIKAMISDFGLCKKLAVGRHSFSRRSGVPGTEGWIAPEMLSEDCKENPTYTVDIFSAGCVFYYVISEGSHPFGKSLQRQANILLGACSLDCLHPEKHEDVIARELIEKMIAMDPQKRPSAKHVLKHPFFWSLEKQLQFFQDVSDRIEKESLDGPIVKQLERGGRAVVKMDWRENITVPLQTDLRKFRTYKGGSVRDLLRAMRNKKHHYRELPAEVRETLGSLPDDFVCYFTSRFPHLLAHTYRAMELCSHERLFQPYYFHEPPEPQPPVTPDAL

[5] = biological target: T3, EKC/KEOPS complex subunit TP53RK (Homo sapiens) (UniProt Q96S44); experiment: Inhibition of PRPK in human HeLa cells lysate at 10 uM pre incubated for 15 mins followed by ADP acyl phosphate probe addition and measured after 10 mins by LC-MS/MS analysis relative to control; type: subcellular; conditions: time 25.0 min
T3 sequence (whole entry): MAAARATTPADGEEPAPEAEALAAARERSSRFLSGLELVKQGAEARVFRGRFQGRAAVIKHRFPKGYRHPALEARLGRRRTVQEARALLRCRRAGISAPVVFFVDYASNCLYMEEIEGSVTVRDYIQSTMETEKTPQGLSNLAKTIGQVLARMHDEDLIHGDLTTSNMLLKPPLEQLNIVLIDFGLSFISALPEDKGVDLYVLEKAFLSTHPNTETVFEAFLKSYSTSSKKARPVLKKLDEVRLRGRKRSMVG

[6] = biological target: T4, Dual specificity mitogen-activated protein kinase kinase 6 (Homo sapiens) (UniProt P52564); experiment: Inhibition of MAP2K6 in human HeLa cells lysate at 10 uM pre incubated for 15 mins followed by ADP acyl phosphate probe addition and measured after 10 mins by LC-MS/MS analysis relative to control; type: subcellular; conditions: time 25.0 min
T4 sequence (whole entry): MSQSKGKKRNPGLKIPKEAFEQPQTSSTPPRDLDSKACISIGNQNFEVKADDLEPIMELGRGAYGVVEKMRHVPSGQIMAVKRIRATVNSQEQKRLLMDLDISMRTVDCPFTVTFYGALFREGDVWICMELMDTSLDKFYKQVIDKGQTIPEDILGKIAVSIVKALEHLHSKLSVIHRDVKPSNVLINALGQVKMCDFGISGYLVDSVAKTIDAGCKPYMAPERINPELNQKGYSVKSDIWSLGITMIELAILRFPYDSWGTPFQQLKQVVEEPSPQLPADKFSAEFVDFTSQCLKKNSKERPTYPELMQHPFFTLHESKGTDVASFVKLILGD

[7] = biological target: T5, Serine/threonine-protein kinase 4 (Homo sapiens) (UniProt Q13043); experiment: Inhibition of MST1 in human HeLa cells lysate at 2 uM pre incubated for 15 mins followed by ADP acyl phosphate probe addition and measured after 10 mins by LC-MS/MS analysis relative to control; type: subcellular; conditions: time 25.0 min
T5 sequence (whole entry): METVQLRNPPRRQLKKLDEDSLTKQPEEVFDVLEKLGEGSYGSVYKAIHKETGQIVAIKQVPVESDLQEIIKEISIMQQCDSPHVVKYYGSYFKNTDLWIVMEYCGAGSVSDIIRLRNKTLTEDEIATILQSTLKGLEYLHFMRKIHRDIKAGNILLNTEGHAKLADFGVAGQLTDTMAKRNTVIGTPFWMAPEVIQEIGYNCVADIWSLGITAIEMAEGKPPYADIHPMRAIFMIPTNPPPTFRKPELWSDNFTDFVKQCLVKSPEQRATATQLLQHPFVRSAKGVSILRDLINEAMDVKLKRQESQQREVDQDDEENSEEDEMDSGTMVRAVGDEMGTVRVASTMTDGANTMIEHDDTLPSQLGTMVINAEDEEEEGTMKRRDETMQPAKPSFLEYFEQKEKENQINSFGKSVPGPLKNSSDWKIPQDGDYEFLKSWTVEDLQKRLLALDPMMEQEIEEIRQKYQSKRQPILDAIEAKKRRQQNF

[8] = biological target: T2, Serine/threonine-protein kinase/endoribonuclease IRE1; experiment: Inhibition of IRE1 in human HeLa cells lysate at 2 uM pre incubated for 15 mins followed by ADP acyl phosphate probe addition and measured after 10 mins by LC-MS/MS analysis relative to control; type: subcellular; conditions: time 25.0 min
[9] = biological target: Protein kinase C iota type (Homo sapiens) (UniProt P41743); experiment: Inhibition of PKCiota in human HeLa cells lysate at 2 uM pre incubated for 15 mins followed by ADP acyl phosphate probe addition and measured after 10 mins by LC-MS/MS analysis relative to control; type: subcellular; conditions: time 25.0 min
Sequence of Protein kinase C iota type (Homo sapiens) (P41743 whole entry): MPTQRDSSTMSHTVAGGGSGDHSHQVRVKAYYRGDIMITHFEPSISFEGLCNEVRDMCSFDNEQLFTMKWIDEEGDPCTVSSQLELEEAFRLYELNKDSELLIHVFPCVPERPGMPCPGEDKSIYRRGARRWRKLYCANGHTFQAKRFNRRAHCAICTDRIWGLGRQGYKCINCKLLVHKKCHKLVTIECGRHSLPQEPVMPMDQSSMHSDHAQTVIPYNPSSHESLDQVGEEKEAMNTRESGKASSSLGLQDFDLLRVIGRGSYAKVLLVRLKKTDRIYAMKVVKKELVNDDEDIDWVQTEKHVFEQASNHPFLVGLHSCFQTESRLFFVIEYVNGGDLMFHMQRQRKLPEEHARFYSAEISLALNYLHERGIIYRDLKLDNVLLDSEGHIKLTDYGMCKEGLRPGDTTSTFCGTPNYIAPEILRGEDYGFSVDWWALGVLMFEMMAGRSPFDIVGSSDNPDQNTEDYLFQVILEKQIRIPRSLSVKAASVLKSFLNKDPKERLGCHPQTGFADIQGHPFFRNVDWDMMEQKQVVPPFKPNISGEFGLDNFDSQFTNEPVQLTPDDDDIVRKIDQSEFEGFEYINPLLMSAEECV

[10] = biological target: Mitogen-activated protein kinase kinase kinase 20 (Homo sapiens, UniProt Q9NYL2); experiment: Inhibition of ZAK in human HeLa cells lysate at 2 uM pre incubated for 15 mins followed by ATP acyl phosphate probe addition and measured after 10 mins by LC-MS/MS analysis relative to control; type: subcellular; conditions: time 25.0 min
Sequence of Mitogen-activated protein kinase kinase kinase 20 (Q9NYL2 2-800 limits assumed): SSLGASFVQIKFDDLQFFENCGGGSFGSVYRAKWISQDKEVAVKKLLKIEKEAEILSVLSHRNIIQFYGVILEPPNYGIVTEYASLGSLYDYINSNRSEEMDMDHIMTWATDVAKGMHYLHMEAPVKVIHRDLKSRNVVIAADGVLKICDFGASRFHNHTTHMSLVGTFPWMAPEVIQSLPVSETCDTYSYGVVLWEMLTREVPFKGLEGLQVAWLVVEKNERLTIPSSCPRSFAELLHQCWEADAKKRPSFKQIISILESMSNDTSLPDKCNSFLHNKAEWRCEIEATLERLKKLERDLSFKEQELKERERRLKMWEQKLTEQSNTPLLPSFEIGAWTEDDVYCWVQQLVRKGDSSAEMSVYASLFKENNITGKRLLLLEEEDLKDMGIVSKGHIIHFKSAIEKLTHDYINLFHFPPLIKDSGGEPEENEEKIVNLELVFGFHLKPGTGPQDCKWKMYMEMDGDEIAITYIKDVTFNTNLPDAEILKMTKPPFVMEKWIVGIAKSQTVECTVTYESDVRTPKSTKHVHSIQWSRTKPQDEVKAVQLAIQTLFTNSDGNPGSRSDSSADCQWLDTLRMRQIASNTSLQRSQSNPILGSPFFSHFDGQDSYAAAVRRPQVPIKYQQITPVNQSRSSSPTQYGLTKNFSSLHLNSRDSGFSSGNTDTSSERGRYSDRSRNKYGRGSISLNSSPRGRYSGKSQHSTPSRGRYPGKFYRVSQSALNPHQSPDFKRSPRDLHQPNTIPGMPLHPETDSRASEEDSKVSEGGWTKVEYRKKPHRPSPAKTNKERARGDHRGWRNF

AMPK alpha1/alpha2 = AMPK alpha1/alpha2 (Homo sapiens, UniProt P54646+Q13131); experiment: Inhibition of AMPKalpha1/2 in human HeLa cells lysate at 2 uM pre incubated for 15 mins followed by ATP acyl phosphate probe addition and measured after 10 mins by LC-MS/MS analysis relative to control; type: subcellular; conditions: time 25.0 min
Sequence of AMPK alpha1/alpha2 (P54646 whole entry, looked up, the tested form may be a part): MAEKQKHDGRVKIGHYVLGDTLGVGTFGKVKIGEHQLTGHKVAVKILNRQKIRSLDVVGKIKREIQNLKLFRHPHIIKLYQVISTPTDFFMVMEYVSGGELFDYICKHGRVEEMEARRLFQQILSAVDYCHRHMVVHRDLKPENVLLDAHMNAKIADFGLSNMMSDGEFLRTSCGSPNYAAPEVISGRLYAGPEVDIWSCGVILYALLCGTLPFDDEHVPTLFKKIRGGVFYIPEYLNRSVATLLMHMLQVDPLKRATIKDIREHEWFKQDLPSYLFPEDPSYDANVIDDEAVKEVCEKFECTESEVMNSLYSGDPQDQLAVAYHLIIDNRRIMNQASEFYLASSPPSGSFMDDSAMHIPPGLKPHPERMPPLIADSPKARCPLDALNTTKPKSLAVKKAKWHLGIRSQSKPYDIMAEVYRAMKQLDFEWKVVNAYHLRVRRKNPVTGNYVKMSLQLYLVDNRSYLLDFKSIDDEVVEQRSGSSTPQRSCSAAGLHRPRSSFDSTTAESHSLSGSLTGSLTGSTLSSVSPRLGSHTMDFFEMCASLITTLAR
Sequence of AMPK alpha1/alpha2 (Q13131 whole entry, looked up, the tested form may be a part): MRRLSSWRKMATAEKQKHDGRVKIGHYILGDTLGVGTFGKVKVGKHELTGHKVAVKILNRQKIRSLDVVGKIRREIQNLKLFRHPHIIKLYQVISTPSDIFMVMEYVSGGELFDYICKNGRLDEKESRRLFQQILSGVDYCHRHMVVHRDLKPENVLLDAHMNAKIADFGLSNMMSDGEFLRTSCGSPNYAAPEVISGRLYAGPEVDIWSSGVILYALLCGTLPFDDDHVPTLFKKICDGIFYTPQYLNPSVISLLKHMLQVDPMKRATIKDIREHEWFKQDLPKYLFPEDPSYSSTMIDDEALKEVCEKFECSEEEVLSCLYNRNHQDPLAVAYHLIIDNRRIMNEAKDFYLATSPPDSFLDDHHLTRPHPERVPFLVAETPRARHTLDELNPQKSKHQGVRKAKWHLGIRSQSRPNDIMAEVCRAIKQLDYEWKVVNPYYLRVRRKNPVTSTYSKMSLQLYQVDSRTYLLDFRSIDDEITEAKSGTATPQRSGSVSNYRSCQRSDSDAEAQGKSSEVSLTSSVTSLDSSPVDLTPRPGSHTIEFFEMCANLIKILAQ
Summary of the method: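 HeLa cell lysates (5 mg/mL total protein) were preincubated with inhibitor at 0, 0.8, 2, 10 or 50 μM for 15 min. ATP or ADP acylphosphate probe was then added (5 μM final) for 10 min, and reactions were stopped with urea. Up to four fragment ions per kinase probe-peptide were quantified by targeted MS. % inhibition was taken relative to untreated lysate. Run in duplicate.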

[11] = biological target: Calcium/calmodulin-dependent protein kinase type II subunit gamma (Homo sapiens, UniProt Q13555); experiment: Inhibition of CAMK2g in human HeLa cells lysate at 2 uM pre incubated for 15 mins followed by ATP acyl phosphate probe addition and measured after 10 mins by LC-MS/MS analysis relative to control; type: subcellular; conditions: time 25.0 min
Sequence of Calcium/calmodulin-dependent protein kinase type II subunit gamma (Q13555 whole entry, the tested form may be a part): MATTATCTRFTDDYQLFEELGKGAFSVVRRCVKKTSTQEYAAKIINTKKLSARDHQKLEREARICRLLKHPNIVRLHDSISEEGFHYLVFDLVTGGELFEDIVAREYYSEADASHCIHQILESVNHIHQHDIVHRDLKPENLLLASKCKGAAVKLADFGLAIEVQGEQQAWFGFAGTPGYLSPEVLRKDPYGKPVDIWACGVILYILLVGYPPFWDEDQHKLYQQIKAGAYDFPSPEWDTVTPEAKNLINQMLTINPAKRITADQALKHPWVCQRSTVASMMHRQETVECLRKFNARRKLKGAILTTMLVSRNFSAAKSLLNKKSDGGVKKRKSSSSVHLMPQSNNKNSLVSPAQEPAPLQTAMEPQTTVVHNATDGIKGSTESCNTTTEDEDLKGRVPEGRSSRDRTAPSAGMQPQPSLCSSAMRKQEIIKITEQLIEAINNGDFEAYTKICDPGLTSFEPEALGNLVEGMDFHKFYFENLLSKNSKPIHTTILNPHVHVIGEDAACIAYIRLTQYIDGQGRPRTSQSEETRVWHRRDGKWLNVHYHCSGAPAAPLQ
Summary of the method: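 KiNativ-type profiling in HeLa lysate (5 mg/mL total protein). Lysate preincubated 15 min with inhibitor at 50, 10, 2, 0.8 or 0 μM, then ATP or ADP acylphosphate probe added (5 μM final) for 10 min. Reaction stopped with urea and analysed by targeted MS, using up to four fragment ions per kinase peptide-probe conjugate. % inhibition calculated against untreated lysate. Duplicate reactions.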

[12] = Cardiotoxicity in C57Bl/6 mouse assessed as vasculature instability in heart at 50 mg/kg, ip for 14 days by TUNEL assay; type: toxicity, organism-based; conditions: in vivo, 336 h, time 14 day
Summary of the method: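 Mice were dosed i.p. at 50 mg/kg over 14 days. Heart sections from treated and control mice were stained by immunofluorescence for CD31 and by TUNEL, with DNase-treated sections as the TUNEL positive control.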

T1 sequence (P51812 whole entry): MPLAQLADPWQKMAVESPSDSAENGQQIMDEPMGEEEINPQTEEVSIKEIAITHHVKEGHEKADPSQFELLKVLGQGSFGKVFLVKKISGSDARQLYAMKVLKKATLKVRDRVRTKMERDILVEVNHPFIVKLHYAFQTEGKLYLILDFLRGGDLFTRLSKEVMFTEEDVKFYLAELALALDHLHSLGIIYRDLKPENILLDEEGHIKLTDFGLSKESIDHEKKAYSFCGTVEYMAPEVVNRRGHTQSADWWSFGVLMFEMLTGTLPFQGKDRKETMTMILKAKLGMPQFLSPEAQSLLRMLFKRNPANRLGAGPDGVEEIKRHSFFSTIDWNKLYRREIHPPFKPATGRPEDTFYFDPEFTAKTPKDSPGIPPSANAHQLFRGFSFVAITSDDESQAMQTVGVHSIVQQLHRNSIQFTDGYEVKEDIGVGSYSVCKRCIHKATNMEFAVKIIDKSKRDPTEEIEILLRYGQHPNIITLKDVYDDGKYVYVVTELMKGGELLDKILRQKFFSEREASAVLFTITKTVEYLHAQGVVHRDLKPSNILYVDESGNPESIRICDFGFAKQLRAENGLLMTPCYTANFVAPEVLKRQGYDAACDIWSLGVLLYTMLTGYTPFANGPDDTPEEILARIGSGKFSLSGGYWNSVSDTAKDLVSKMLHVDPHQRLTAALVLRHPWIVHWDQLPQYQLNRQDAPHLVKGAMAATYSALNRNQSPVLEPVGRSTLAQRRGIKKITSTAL

Compound CCOc1cc(N2CCC(O)CC2)ccc1Nc1ncc2c(n1)N(C)c1ccccc1C(=O)N2C has an IC50 [1] of over 50 µM, an IC50 [2] of over 50 µM and an IC50 (Ephrin type-B receptor 4) of over 50 µM. For the same compound, the inhibition [3] was 49%, the inhibition [4] was 6.2% and the inhibition [5] was 13.5%. It also gave an inhibition [6] of 5.6%, an inhibition [7] of 30.6% and an inhibition [8] of 16.5%. It also gave an inhibition [9] of 18.9%, an inhibition [10] of 31.5% and an inhibition (AMPK alpha1/alpha2) of -0.7%. For the same compound, the inhibition [11] was 3% and the Activity [12] was “Non-Toxic”.
